Measurements: ChEMBL document CHEMBL4257574, “Structure-guided design and synthesis of isoflavone analogs of GW4064 with potent lipid accumulation inhibitory activities” (Bioorg Med Chem Lett, 2018)
Calls of active or inactive are those of the source. The rule behind the calls is not given here.

Legend:
3T3-L1 [1] = assay: Cytotoxicity against mouse 3T3L1 cells assessed as reduction in cell viability at 40 uM after 48 hrs by MTT assay; format: cell-based; details: 3t3-l1, 48 h
Outline: (§1)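 3T3-L1 preadipocytes incubated 48 h with 5, 10, 20 or 40 μM compound; viability read by MTT assay against 0.1% DMSO-treated control cells. Mean ± SD of three independent experiments.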

3T3-L1 [2] = assay: Cytotoxicity against mouse 3T3L1 cells assessed as effect on cell viability at 10 uM after 48 hrs by MTT assay; format: cell-based; details: 3t3-l1, 48 h; outline: as §1
3T3-L1 [3] = assay: Increase in cell viability of mouse 3T3L1 cells at 5 uM after 48 hrs by MTT assay; format: functional, cell-based; outline: as §1
3T3-L1 [4] = assay: Reduction in lipid accumulation in mouse 3T3L1 cells at 10 uM by Oil Red O staining-based absorbance method relative to control; format: functional
Outline: (§2)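 3T3-L1 preadipocytes differentiated to mature adipocytes, then treated with compound (screen at 10 μM; concentration series 10, 20, 40, 80 μM). Lipid stained with Oil Red O, dye extracted and absorbance read at 492 nm; microscopic images also taken. Compared with vehicle; mean ± SD of two independent experiments.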

3T3-L1 [5] = assay: Reduction in lipid accumulation in mouse 3T3L1 cells at 80 uM by Oil Red O staining-based absorbance method relative to control; format: functional; set-up: scale not given: the % may be the effect or the level left; outline: as §2
3T3-L1 [6] = assay: Reduction in lipid accumulation in mouse 3T3L1 cells by Oil Red O staining-based absorbance method; format: functional, cell-based; outline: as §2
3T3-L1 [7] = assay: Reduction in lipid accumulation in mouse 3T3L1 cells at 10 to 80 uM by Oil Red O staining-based microscopic analysis; format: functional, cell-based; outline: as §2
[8] = target: T1, Bile acid receptor (Homo sapiens) (UniProt Q96RI1); assay: Transactivation of FXR (unknown origin) at 10 uM by cell-based dual luciferase reporter gene assay
T1 sequence (whole entry): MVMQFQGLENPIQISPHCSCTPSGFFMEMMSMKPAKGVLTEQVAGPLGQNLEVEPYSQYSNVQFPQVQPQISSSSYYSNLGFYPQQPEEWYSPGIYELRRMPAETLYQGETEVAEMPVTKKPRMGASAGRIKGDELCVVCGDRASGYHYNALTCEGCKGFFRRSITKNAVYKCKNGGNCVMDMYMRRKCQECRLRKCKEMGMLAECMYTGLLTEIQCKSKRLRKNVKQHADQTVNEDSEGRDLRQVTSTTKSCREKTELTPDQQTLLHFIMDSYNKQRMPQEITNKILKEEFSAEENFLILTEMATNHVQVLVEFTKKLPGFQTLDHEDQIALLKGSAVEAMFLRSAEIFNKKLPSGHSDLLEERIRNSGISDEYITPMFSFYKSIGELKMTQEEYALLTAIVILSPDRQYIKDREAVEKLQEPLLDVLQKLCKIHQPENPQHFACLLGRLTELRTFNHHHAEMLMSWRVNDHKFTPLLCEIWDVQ
Outline: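 Cell-based FXR transactivation measured with a dual-luciferase reporter system; cells exposed to 10 μM compound. Mean ± SEM, n = 3.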

HepG2 [9] = assay: Up-regulation of FXR mRNA expression in human HepG2 cells at 10 uM by RT-PCR analysis; format: functional, cell-based
Outline: (§3)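 HepG2 cells exposed to test agent at 10 μM; mRNA of FXR and FXR-regulated genes SHP, BSEP and SREBP-1c quantified by real-time PCR relative to vehicle. Mean ± SEM, n = 3.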

[10] = target: T1, Bile acid receptor (Homo sapiens); assay: Agonist activity against FXR in human HepG2 cells assessed as up-regulation of SHP mRNA expression at 10 uM by RT-PCR analysis; format: cell-based; outline: as §3
[11] = target: T1, Bile acid receptor (Homo sapiens); assay: Agonist activity against FXR in human HepG2 cells assessed as up-regulation of BSEP mRNA expression at 10 uM by RT-PCR analysis; format: cell-based; outline: as §3
[12] = target: T1, Bile acid receptor (Homo sapiens); assay: Agonist activity against FXR in human HepG2 cells assessed as down regulation of SREBP-1c mRNA expression at 10 uM by RT-PCR analysis; format: cell-based; outline: as §3
[13] = Hepatotoxicity in human HepG2 cells assessed as reduction in cell viability at 80 uM; format: toxicity, cell-based; details: hepg2, 80 µM
HepG2 [14] = assay: Induction of cell proliferation in human HepG2 cells at <20 uM; format: functional, cell-based

SMILES	Activity (3T3-L1 [1])	Activity (3T3-L1 [2])	Activity (3T3-L1 [4])	further results
CC(C)c1onc(-c2c(Cl)cccc2Cl)c1COc1ccc2c(=O)c(-c3ccc(F)cc3)coc2c1	Non-Toxic	Non-Toxic		
CC(C)c1onc(-c2c(Cl)cccc2Cl)c1COc1ccc2c(=O)c(-c3ccc(C(=O)NC4CC4)cc3)coc2c1	Non-Toxic	Non-Toxic	Active	Activity (3T3-L1 [3]): Active
CC(C)c1onc(-c2c(Cl)cccc2Cl)c1COc1ccc2c(=O)c(-c3ccc([N+](=O)[O-])cc3)coc2c1	Non-Toxic	Non-Toxic	Active	
CC(C)c1onc(-c2c(Cl)cccc2Cl)c1COc1ccc2c(=O)c(-c3ccc(C(=O)N(C)C)cc3)coc2c1	Non-Toxic	Non-Toxic	Active	Activity (3T3-L1 [5]): >50%; Activity (3T3-L1 [6]): Dose-dependent effect; Activity (3T3-L1 [7]): Active; Activity [8]: Active; Activity (HepG2 [9]): Active; Activity [10]: Active; Activity [11]: Active; Activity [12]: Active; Activity [13]: Non-Toxic; Activity (HepG2 [14]): Active
CCOC(=O)COc1ccc(-c2coc3cc(OCc4c(-c5c(Cl)cccc5Cl)noc4C(C)C)ccc3c2=O)cc1	Non-Toxic	Non-Toxic	Active	
CC(C)c1onc(-c2c(Cl)cccc2Cl)c1COc1ccc(/C=C/c2cccc(C(=O)O)c2)c(Cl)c1		Non-Toxic	Active	Activity [8]: Active
COc1ccc(-c2coc3cc(OCc4c(-c5c(Cl)cccc5Cl)noc4C(C)C)ccc3c2=O)cc1	Non-Toxic	Non-Toxic	Active	
COC(=O)c1ccc(-c2coc3cc(OCc4c(-c5c(Cl)cccc5Cl)noc4C(C)C)ccc3c2=O)cc1	Non-Toxic	Non-Toxic	Active	
CCNC(=O)c1ccc(-c2coc3cc(OCc4c(-c5c(Cl)cccc5Cl)noc4C(C)C)ccc3c2=O)cc1	Non-Toxic	Non-Toxic	Active	
CNC(=O)c1ccc(-c2coc3cc(OCc4c(-c5c(Cl)cccc5Cl)noc4C(C)C)ccc3c2=O)cc1	Non-Toxic	Non-Toxic	Active	
CC(C)c1onc(-c2c(Cl)cccc2Cl)c1COc1ccc2c(=O)c(-c3ccc(O)cc3)coc2c1	Toxic	Non-Toxic	Active	
CC(C)c1onc(-c2c(Cl)cccc2Cl)c1COc1ccc2c(=O)c(-c3ccc(OCC(=O)O)cc3)coc2c1	Non-Toxic	Non-Toxic	Active	
CC(C)c1onc(-c2c(Cl)cccc2Cl)c1COc1ccc2c(=O)c(-c3ccc(C(=O)O)cc3)coc2c1	Non-Toxic	Non-Toxic	Active	
